Measured values collected from several papers.
EGFR: Epidermal growth factor receptor (EGFR, Homo sapiens, UniProt P00533)
EGFR L858R: Epidermal growth factor receptor (EGFR, Homo sapiens, UniProt P00533, L858R)
EGFR G719S: Epidermal growth factor receptor (EGFR, Homo sapiens, UniProt P00533, G719S)
EGFR A750P/del747-749: Epidermal growth factor receptor (EGFR, Homo sapiens, UniProt P00533, A750P/del747-749)
EGFR del746-750: Epidermal growth factor receptor (EGFR, Homo sapiens, UniProt P00533, del746-750)
EGFR L858R/T790M: Epidermal growth factor receptor (EGFR, Homo sapiens, UniProt P00533, L858R/T790M)
EGFR G719C: Epidermal growth factor receptor (EGFR, Homo sapiens, UniProt P00533, G719C)
EGFR L861Q: Epidermal growth factor receptor (EGFR, Homo sapiens, UniProt P00533, L861Q)
EGFR del752-759: Epidermal growth factor receptor (EGFR, Homo sapiens, UniProt P00533, del752-759)

C[C@@H]1CN(c2ccc3ncc(-c4ccc5[nH]nc(C6CC6)c5c4)n3n2)C[C@H](C)O1  remaining binding (EGFR; binding, competition with immobilised ligand; 0.5 µM): 31%
O=C(NCCCN1CCOCC1)c1ccc(Nc2nccc(-c3cc4ccccc4s3)n2)cc1  remaining binding (EGFR L858R; binding, competition with immobilised ligand; 1 µM): 88%
CCN1CCN(Cc2ccc(C(=O)Nc3ccc(C)c(Oc4ccc5c(c4)CC(=O)N5)c3)cc2C(F)(F)F)CC1  remaining binding (EGFR G719S; binding, competition with immobilised ligand; 1 µM): 80%
COc1cnc(Nc2cccc(S(N)(=O)=O)c2)nc1N1CCN(c2ccccc2)CC1  remaining binding (EGFR A750P/del747-749; binding, competition with immobilised ligand; 1 µM): 100%
O=C(c1ccc(Nc2nccc(-c3cc4ccccc4s3)n2)cc1)N1CCC(N2CCCC2)CC1  remaining binding (Epidermal growth factor receptor (EGFR, Homo sapiens, UniProt P00533, del747-752/P753S); binding, competition with immobilised ligand; 1 µM): 90%
O=C(Nc1c[nH]nc1C(=O)NC1CCNCC1)c1cc(F)cc(F)c1  remaining binding (EGFR G719S; binding, competition with immobilised ligand; 1 µM): 100%
c1cncc(-c2cccc(Nc3nccc(NC4CCCCC4)n3)c2)c1  remaining binding (EGFR del746-750; binding, competition with immobilised ligand; 10 µM): 38%
CN(C)c1ncnc(-c2ccc3nc(Nc4cc(CN5CCN(C(=O)CC(F)(F)F)CC5)ccn4)[nH]c3c2)c1Cl  remaining binding (EGFR L858R/T790M; cell-free assay, competition with immobilised ligand; 1 µM): 82%
COc1ccnn2ncc(-c3ccnc(N(C)C)n3)c12  remaining binding (EGFR G719C; binding; 1 µM): 92%
Cc1nccc(COC(=O)N2C[C@@H]3[C@@H](CNC(=O)c4ccc5[nH]nnc5c4)[C@@H]3C2)n1  remaining binding (EGFR A750P/del747-749; cell-free assay, competition with immobilised ligand; 1 µM): 71%
COc1ncc2cc3ccccc3nc2c1C#N  remaining binding (EGFR del746-750; cell-free assay, competition with immobilised ligand; 5 µM): 87%
O=C(c1ccc(Nc2ncc(Cl)c(-c3ccc(Cl)s3)n2)cc1)N1CCC(N2CCCC2)CC1  remaining binding (EGFR L858R; binding, competition with immobilised ligand; 1 µM): 72%
CN(c1nccc(-c2cnn3ncccc23)n1)C1CC1  remaining binding (EGFR L858R/T790M; binding; 1 µM): 100%
C[C@H](c1ccc(F)cc1)N(Cc1cccc(C(=O)O)c1)C(=O)c1cnc2ccccc2c1  remaining binding (EGFR G719S; cell-free assay, competition with immobilised ligand; 1 µM): 100%
Cc1cnc(Nc2ccc(C(=O)N3CCC(N4CCCC4)CC3)cc2)nc1-c1cc2ccccc2s1  remaining binding (EGFR G719C; binding, competition with immobilised ligand; 1 µM): 92%
CNC(=O)c1ccc(Nc2ncc(C(F)(F)F)c(NCc3nccnc3N(C)S(C)(=O)=O)n2)cc1  remaining binding (EGFR L858R; cell-free assay, competition with immobilised ligand; 0.1 µM): 100%
O=C(NCC1CCOCC1)c1n[nH]cc1NC(=O)c1c(F)cccc1F  remaining binding (EGFR L861Q; binding, competition with immobilised ligand; 1 µM): 100%
CN1CCN(c2ccc(Nc3nccc(-c4cccc([N+](=O)[O-])c4)n3)cc2C(F)(F)F)CC1  remaining binding (EGFR del752-759; binding; 10 µM): 74%
CN(C)c1ncc(F)c(-c2cnn3ncccc23)n1  remaining binding (EGFR G719S; binding; 1 µM): 100%
O=C(NC1CCC1)c1ccc2nc(-c3cccc(NS(=O)(=O)NCCN4CCCCC4)c3)cn2c1  remaining binding (EGFR A750P/del747-749; cell-free assay, competition with immobilised ligand; 10 µM): 100%
CCOC(=O)c1cc2cc(-c3cc(C(=O)NCc4ccc(C(=O)O)cc4)nn3C)ccc2[nH]1  remaining binding (EGFR G719C; cell-free assay, competition with immobilised ligand; 0.1 µM): 100%
N[C@H]1CCN(c2nccc(-c3cnn4ncccc34)n2)C1  remaining binding (EGFR L858R; binding; 1 µM): 100%
Cc1c(-c2ccccc2)oc2c(C(=O)OCCN3CCCCC3)cccc2c1=O  remaining binding (EGFR; cell-free assay, competition with immobilised ligand; 0.1 µM): 100%
C[C@@H]1CCN(c2nccc(-c3cnn4ncccc34)n2)C1  remaining binding (EGFR del752-759; binding; 1 µM): 88%
COc1cccc(CNC(=O)c2nc3scc(COCc4ccc(C(=O)O)cc4)c3c(=O)[nH]2)c1  remaining binding (EGFR L858R; cell-free assay, competition with immobilised ligand; 1 µM): 88.3%
O=C(NCCCN1CCOCC1)c1ccc(Nc2ncc(Cl)c(-c3ccc(Cl)s3)n2)cc1  remaining binding (EGFR G719C; binding, competition with immobilised ligand; 1 µM): 100%
Cc1cnn2ncc(-c3ccnc(N(C)C)n3)c2c1  remaining binding (EGFR del746-750; binding; 1 µM): 100%
O=C(c1ccc(Nc2ncc(Cl)c(-c3cc4ccccc4s3)n2)cc1)N1CCC(N2CCCC2)CC1  remaining binding (EGFR L858R/T790M; binding, competition with immobilised ligand; 1 µM): 64%
COc1cnc(Nc2cccc(S(N)(=O)=O)c2)nc1N1CCN(c2ccccc2)C(=O)C1  remaining binding (EGFR L858R/T790M; binding, competition with immobilised ligand; 1 µM): 72%
CCCOc1ccc([C@@H]2[C@@H](C(=O)O)[C@H](c3ccc4c(c3)OCO4)CN2CC(=O)Nc2c(CC)cccc2CC)cc1  remaining binding (EGFR L861Q; cell-free assay, competition with immobilised ligand; 1 µM): 100%
Nc1ncc2c(n1)-c1c([nH]c3ccc(C#CC4CC4)cc13)CCCC2  remaining binding (EGFR L861Q; binding, competition with immobilised ligand; 1 µM): 92%
CN1CCN(c2ccc(Nc3nccc(-c4ccccc4)n3)cc2C(F)(F)F)CC1  remaining binding (EGFR G719S; binding; 10 µM): 98%
CNC(=O)[C@@H]1CC[C@@H](n2c(-c3ccc4cnccc4c3)nc3ccc(C(=O)NCc4cccc(C(N)=O)c4)cc32)C1  remaining binding (EGFR L861Q; binding, competition with immobilised ligand; 1 µM): 100%
CN([C@@H]1CCc2c(CC(=O)O)c3ccccc3n2C1)S(=O)(=O)c1ccc(F)cc1  remaining binding (EGFR A750P/del747-749; cell-free assay, competition with immobilised ligand; 1 µM): 100%
F[C@@H]1CCN(c2nccc(-c3cnn4ncccc34)n2)C1  remaining binding (EGFR L858R/T790M; binding; 1 µM): 100%
